Assay [1] concerns ACHN. As to the kind of experiment: cells. It is filed as cell-based. Particulars: 10^−5 M, 48 h.
In assay [2] the test system is A549/ATCC. As to the kind of experiment: cells. The class given is cell-based. As to conditions: A549/ATCC, 10^−5 M, 48 h.
Assay [3] deals with PC-3. As to the kind of experiment: cells. Particulars: PC-3, 10^−5 M, 48 h. It is filed as cell-based.
Assay [4] deals with SNB-75. As to the kind of experiment: cells. The class given is cell-based. Particulars: SNB-75, 10^−5 M, 48 h.
Assay [5] relates to UACC-62. As to the kind of experiment: cells. It is filed as cell-based. Particulars: UACC-62, 10^−5 M, 48 h.
For assay [6], the system named is UO-31. As to the kind of experiment: cells. The class given is cell-based. Particulars: UO-31, 10^−5 M, 48 h.
In assay [7] the test system is T-47D. As to the kind of experiment: cells. The class given is cell-based. As to conditions: T-47D, 10^−5 M, 48 h.
Assay [8] deals with MOLT-4. As to the kind of experiment: cells. It is filed as cell-based. As to conditions: MOLT-4, 10^−5 M, 48 h.
The subject of assay [9] is HCC-2998. As to the kind of experiment: cells. The class given is cell-based. Particulars: HCC-2998, 10^−5 M, 48 h.
For assay [10], the system named is NCI-H322M. As to the kind of experiment: cells. The class given is cell-based. Particulars: 10^−5 M, 48 h.
Assay [11] concerns K-562. As to the kind of experiment: cells. It is filed as cell-based. Particulars: K-562, 10^−5 M, 48 h.
In assay [12] the test system is HOP-92. As to the kind of experiment: cells. The class given is cell-based. Particulars: HOP-92, 10^−5 M, 48 h.
The subject of assay [13] is MDA-MB-435. As to the kind of experiment: cells. Particulars: MDA-MB-435, 10^−5 M, 48 h. It is filed as cell-based.
Assay [14] relates to SK-OV-3. As to the kind of experiment: cells. It is filed as cell-based. Particulars: SK-OV-3, 10^−5 M, 48 h.
The test system of assay [15] is HCT-15. As to the kind of experiment: cells. It is filed as cell-based. As to conditions: HCT-15, 10^−5 M, 48 h.
For assay [16], the system named is NCI-60 panel of tumor cell lines. As to conditions: average over tested NCI-60 cell lines, 10^−5 M (10 μM), 48 h.
The subject of assay [17] is SK-MEL-5. As to the kind of experiment: cells. It is filed as cell-based. As to conditions: SK-MEL-5, 10^−5 M, 48 h.
The test system of assay [18] is MCF7. As to the kind of experiment: cells. The class given is cell-based. Particulars: MCF7, 10^−5 M, 48 h.
Assay [19] concerns SF-295. As to the kind of experiment: cells. It is filed as cell-based. Particulars: SF-295, 10^−5 M, 48 h.
Assay [20] relates to SNB-19. As to the kind of experiment: cells. As to conditions: SNB-19, 10^−5 M, 48 h. The class given is cell-based.
Assay [21] has as its system SR. As to the kind of experiment: cells. Particulars: 10^−5 M, 48 h. The class given is cell-based.
In assay [22] the test system is BT-549. As to the kind of experiment: cells. The class given is cell-based. As to conditions: BT-549, 10^−5 M, 48 h.
The test system of assay [23] is HT29. As to the kind of experiment: cells. The class given is cell-based. Particulars: HT29, 10^−5 M, 48 h.
Assay [24] relates to NCI-H460. As to the kind of experiment: cells. The class given is cell-based. As to conditions: NCI-H460, 10^−5 M, 48 h.
The subject of assay [25] is HOP-62. As to the kind of experiment: cells. It is filed as cell-based. Particulars: HOP-62, 10^−5 M, 48 h.
The test system of assay [26] is NCI-H226. As to the kind of experiment: cells. The class given is cell-based. Particulars: NCI-H226, 10^−5 M, 48 h.
For assay [27], the system named is SN12C. As to the kind of experiment: cells. The class given is cell-based. As to conditions: 10^−5 M, 48 h.
Assay [28] deals with MDA-MB-468. As to the kind of experiment: cells. Particulars: MDA-MB-468, 10^−5 M, 48 h. The class given is cell-based.
Assay [29] deals with OVCAR-8. As to the kind of experiment: cells. It is filed as cell-based. Particulars: OVCAR-8, 10^−5 M, 48 h.
The test system of assay [30] is SF-539. As to the kind of experiment: cells. It is filed as cell-based. Particulars: SF-539, 10^−5 M, 48 h.
In assay [31] the test system is LOX IMVI. As to the kind of experiment: cells. The class given is cell-based. As to conditions: 10^−5 M, 48 h.
For assay [32], the system named is NCI-H522. As to the kind of experiment: cells. As to conditions: NCI-H522, 10^−5 M, 48 h. The class given is cell-based.
Assay [33] has as its system SF-268. As to the kind of experiment: cells. Particulars: SF-268, 10^−5 M, 48 h. It is filed as cell-based.
The target in assay [34] is ERK2 (Rattus norvegicus, UniProt P63086). As to the kind of experiment: in vitro radioactive kinase assay, Ets-1 phosphorylation by ERK2. As to conditions: 100 μM ATP /10mM Ets-1. The class given is biochemical. In outline:
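Activated rat ERK2 (2 nM) was tested with His-Ets-1 (1–138) at 28–30 °C in HEPES pH 7.5 buffer with 11 mM MgCl2, BSA and 5% DMSO. Reactions were started with [γ-32P]ATP (10 or 100 μM).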

The subject of assay [35] is CCRF-CEM. As to the kind of experiment: cells. The class given is cell-based. As to conditions: 10^−5 M, 48 h.
The test system of assay [36] is M14. As to the kind of experiment: cells. It is filed as cell-based. Particulars: M14, 10^−5 M, 48 h.
For assay [37], the system named is HL-60 (TB). As to the kind of experiment: cells. The class given is cell-based. As to conditions: HL-60(TB), 10^−5 M, 48 h.
For assay [38], the system named is OVCAR-4. As to the kind of experiment: cells. It is filed as cell-based. Particulars: OVCAR-4, 10^−5 M, 48 h.
Assay [39] has as its system KM 12. As to the kind of experiment: cells. Particulars: KM 12, 10^−5 M, 48 h. The class given is cell-based.
Assay [40] relates to SW-620. As to the kind of experiment: cells. The class given is cell-based. Particulars: SW-620, 10^−5 M, 48 h.
Assay [41] concerns RPMI-8226. As to the kind of experiment: cells. It is filed as cell-based. Particulars: RPMI-8226, 10^−5 M, 48 h.
The test system of assay [42] is SK-MEL-28. As to the kind of experiment: cells. It is filed as cell-based. Particulars: SK-MEL-28, 10^−5 M, 48 h.
Assay [43] has as its system NCI-H23. As to the kind of experiment: cells. Particulars: NCI-H23, 10^−5 M, 48 h. The class given is cell-based.
The subject of assay [44] is DU-145. As to the kind of experiment: cells. The class given is cell-based. As to conditions: DU-145, 10^−5 M, 48 h.
The subject of assay [45] is RXF 393. As to the kind of experiment: cells. The class given is cell-based. As to conditions: RXF 393, 10^−5 M, 48 h.
Assay [46] relates to MALME-3M. As to the kind of experiment: cells. The class given is cell-based. Particulars: MALME-3M, 10^−5 M, 48 h.
The test system of assay [47] is OVCAR-5. As to the kind of experiment: cells. The class given is cell-based. As to conditions: OVCAR-5, 10^−5 M, 48 h.
Assay [48] relates to SK-MEL-2. As to the kind of experiment: cells. Particulars: SK-MEL-2, 10^−5 M, 48 h. The class given is cell-based.
Assay [49] deals with OVCAR-3. As to the kind of experiment: cells. As to conditions: OVCAR-3, 10^−5 M, 48 h. The class given is cell-based.
Assay [50] deals with IGROV1. As to the kind of experiment: cells. The class given is cell-based. As to conditions: IGROV1, 10^−5 M, 48 h.
Assay [51] has as its system U251. As to the kind of experiment: cells. It is filed as cell-based. Particulars: U251, 10^−5 M, 48 h.
Assay [52] deals with HCT-116. As to the kind of experiment: cells. The class given is cell-based. As to conditions: HCT-116, 10^−5 M, 48 h.
The mark [53] stands for this setting: ERK2 IC50 at 100 μM ATP /10mM Ets-1, Table 4.

Results on three compounds are retold here after paper PMC6543826 (Bioorganic chemistry, 2018).

Where two headings read alike, the source gives them in different places.

Sequence of ERK2 (P63086 whole entry): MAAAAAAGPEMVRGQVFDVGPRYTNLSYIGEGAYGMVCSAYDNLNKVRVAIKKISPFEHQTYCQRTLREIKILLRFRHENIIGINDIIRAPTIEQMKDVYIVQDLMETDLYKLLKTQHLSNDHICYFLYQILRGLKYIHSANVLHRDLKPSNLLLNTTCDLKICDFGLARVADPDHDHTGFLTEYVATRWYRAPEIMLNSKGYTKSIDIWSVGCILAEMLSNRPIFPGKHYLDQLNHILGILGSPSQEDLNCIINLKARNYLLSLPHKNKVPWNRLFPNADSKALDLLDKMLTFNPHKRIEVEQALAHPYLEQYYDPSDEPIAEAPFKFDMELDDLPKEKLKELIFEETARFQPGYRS

For the compound `CCn1c(=O)c2c(=O)c3c4c(oc3oc2c2ccccc21)C(=O)c1ccccc1C4=O` [5b, 5-Ethyl-5H-naphthalen[2″,3″:4′,5′]furo[3′,2′:4′,5,6]pyrano[3,2-c]quinoline-6,7,8,13-tetraone], the “Growth percent (G%)” value in assay [1] is 79.61%; in assay [2], 82.36%; in assay [3] it was 81.82%; in assay [4] it was 119.73%; in assay [5], 63.95%; in [6], 112.5%. The “Growth percent (G%)” value in assay [7] was 85.06%; in assay [8] it was −24.49%; in [9] it was 100.59%; in [10], 97.72%; in [11] it was 28.57%; in assay [12] it was 50.81%. Further, the “Growth percent (G%)” value turned out to be 95.88% in assay [13]; 102.05% in assay [14]; 79.63% in [15]; 67.42% in assay [17]; 92.37% in assay [18]; 95.07% in [19]. Moreover, the “Growth percent (G%)” value in [20] is recorded as 90.17%; in [21], 80.76%; in assay [22], 93.67%; in assay [23], 63.02%; in [24], 83.68%; in [25], 80.29%. For the same compound, the “Growth percent (G%)” value is on record as 99.44% in assay [26]; 106.07% in assay [27]; −9.96% in [28]; 10.25% in assay [29]; 89.92% in assay [30]; 32.39% in assay [31]. Further, the “Growth percent (G%)” value is on record as 65.5% in [32]; 84.32% in assay [33]; 2.47% in assay [35]; 89.81% in [36]; −18.8% in [37]; −99.52% in assay [38]. The “Growth percent (G%)” value came to 86.61% in [39]; 73.47% in assay [40]; 33.49% in [41]; 106.96% in assay [42]; 66.79% in [43]; 42.4% in assay [44]. The “Growth percent (G%)” value in assay [45] was 72.63%; in assay [46] it was 112.5%; in [47] it was 117.77%; in [48] it was 79.89%; in [49], −16.31%; in [50], 68.31%. Further, the “Growth percent (G%)” value came out at 57.67% in assay [51] and 34.6% in [52]. The “Average G%” value in assay [16] was 65.81%. Further, in assay [34] (read-out: ERK2 IC50 at 100 μM ATP /10mM Ets-1, Table 4), the IC50 is 8.3 ± 1.5 µM.

For `Cc1ccc2[nH]c(=O)c3c4c(oc3c2c1)C(=O)c1ccccc1C4=O` [3d, 2-Methylnaphtho[2′,3′:4,5]furo[3,2-c]quinoline-6,7,12(5H)-trione], in assay [34] (setting [53]), the IC50 stood at 59 ± 8.2 µM.

For `O=C1c2ccccc2C(=O)c2c1oc1c2c(=O)[nH]c2ccc(Br)cc21` [3c, 2-Bromonaphtho[2′,3′:4,5]furo[3,2-c]quinoline-6,7,12(5H)-trione], the IC50 in [34] (setting [53]) was over 100 µM.
